Experimental findings from ChEMBL document CHEMBL1138502, “Discovery and biological evaluation of novel cyanoguanidine P2X(7) antagonists with analgesic activity in a rat model of neuropathic pain” (J Med Chem, 2009) are described below.

In series [1] the target is T1, P2X purinoceptor 3 (Homo sapiens) (UniProt P56373).
T1 sequence (whole entry): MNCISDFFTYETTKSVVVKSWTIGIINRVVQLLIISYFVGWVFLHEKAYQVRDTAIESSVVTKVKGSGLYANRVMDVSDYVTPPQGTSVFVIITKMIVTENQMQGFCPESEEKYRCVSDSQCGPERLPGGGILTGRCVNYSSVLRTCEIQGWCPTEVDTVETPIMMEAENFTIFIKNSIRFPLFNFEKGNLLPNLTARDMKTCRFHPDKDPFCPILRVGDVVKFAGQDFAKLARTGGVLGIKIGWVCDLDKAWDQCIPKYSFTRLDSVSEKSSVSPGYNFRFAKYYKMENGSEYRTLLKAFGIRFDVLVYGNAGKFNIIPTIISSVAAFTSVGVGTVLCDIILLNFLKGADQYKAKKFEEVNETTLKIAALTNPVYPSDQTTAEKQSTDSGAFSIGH
In words: Activity at P2X3 receptor up to 10 uM.

For series [2], the target named is P2Y purinoceptor 2 (Homo sapiens) (UniProt P41231). In words: Activity at P2Y2 receptor up to 10 uM.
Sequence of P2Y purinoceptor 2 (Homo sapiens) (P41231 whole entry): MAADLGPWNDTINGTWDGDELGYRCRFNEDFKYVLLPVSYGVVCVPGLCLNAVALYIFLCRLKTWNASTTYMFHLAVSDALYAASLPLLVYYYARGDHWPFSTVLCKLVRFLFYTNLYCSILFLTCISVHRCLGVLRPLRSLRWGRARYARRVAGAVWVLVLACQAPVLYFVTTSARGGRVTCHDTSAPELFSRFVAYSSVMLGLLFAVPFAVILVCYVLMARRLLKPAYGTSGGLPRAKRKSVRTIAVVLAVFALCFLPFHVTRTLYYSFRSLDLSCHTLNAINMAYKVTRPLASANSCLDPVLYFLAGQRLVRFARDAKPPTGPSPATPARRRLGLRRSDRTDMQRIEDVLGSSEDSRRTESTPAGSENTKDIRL
The nature of series [3]: Bioavailability in rat at 10 umol/kg, ip. The series is classed as ADME, organism-based. The following applies: in vivo.
Series [4] has as its system Rattus norvegicus. Nature of the series: Antinociceptive activity in ip dosed rat L5-L6 spinal nerve ligation model of neuropathic pain assessed as reduction in tactile allodynia. Type of series: functional. Set-up: Activity: scale not given: the % may be the effect or the level left. The following applies: for ED50: Rattus norvegicus, Spinal nerve, ip. In short, it runs like this: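 Intraperitoneal dosing in rats with L5-L6 spinal nerve ligation (Chung model). Tactile allodynia was measured by von Frey testing. ED50 in µmol/kg and maximum efficacy (%) are the mean of six animals.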

In series [5] the target is T2, P2X purinoceptor 4 (Homo sapiens) (UniProt Q99571).
T2 sequence (whole entry): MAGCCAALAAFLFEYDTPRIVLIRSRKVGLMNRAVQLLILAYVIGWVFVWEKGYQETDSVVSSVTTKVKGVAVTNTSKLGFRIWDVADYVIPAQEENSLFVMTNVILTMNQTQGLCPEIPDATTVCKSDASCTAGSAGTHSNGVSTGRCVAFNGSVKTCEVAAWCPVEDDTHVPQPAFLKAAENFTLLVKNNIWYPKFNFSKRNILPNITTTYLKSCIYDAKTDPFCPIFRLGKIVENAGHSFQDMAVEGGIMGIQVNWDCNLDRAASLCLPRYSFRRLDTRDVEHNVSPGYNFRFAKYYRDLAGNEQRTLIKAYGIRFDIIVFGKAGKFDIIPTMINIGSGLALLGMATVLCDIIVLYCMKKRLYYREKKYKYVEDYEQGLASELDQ
In words: Activity at P2X4 receptor up to 10 uM.

Series [6] has as its target T3, P2X purinoceptor 7 (Homo sapiens, UniProt Q99572).
T3 sequence (Q99572 whole entry): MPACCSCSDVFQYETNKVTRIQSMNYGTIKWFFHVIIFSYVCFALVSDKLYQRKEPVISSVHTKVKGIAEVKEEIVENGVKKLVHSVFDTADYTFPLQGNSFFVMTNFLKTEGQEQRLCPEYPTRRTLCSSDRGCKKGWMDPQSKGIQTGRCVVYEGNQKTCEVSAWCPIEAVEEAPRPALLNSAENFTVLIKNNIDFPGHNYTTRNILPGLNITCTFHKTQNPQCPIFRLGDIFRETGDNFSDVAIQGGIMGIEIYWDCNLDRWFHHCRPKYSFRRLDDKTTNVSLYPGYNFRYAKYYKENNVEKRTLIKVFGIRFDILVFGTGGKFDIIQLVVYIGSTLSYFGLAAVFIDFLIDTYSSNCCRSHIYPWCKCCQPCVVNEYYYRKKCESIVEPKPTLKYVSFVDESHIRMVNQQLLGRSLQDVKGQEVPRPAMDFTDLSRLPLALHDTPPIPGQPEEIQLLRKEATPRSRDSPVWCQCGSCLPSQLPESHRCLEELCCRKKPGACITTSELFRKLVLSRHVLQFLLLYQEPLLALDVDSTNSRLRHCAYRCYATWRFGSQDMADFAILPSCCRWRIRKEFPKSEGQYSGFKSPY
Nature of the series: Antagonist activity at human cloned P2X7 receptor expressed in HEK293 cells assessed as inhibition of calcium flux by FLIPR assay. Type of series: functional, cell-based. The essentials:
(§1)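 Calcium influx read on a fluorometric imaging plate reader with Fluo-4 as the calcium-sensing dye. The P2X7 agonist was benzoylbenzoic ATP (BzATP). pIC50 values are the mean of two experiments unless otherwise indicated; some values are the mean of more than two experiments, with standard deviation shown.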
On the technique in general: A change in cytosolic calcium serves as a functional read-out for many receptors and channels.

Series [7] can be described thus: Selectivity for P2X7 receptor over potassium channel.
Series [8] deals with T4, P2X purinoceptor 7 (Rattus norvegicus, UniProt Q64663).
T4 sequence (Q64663 whole entry): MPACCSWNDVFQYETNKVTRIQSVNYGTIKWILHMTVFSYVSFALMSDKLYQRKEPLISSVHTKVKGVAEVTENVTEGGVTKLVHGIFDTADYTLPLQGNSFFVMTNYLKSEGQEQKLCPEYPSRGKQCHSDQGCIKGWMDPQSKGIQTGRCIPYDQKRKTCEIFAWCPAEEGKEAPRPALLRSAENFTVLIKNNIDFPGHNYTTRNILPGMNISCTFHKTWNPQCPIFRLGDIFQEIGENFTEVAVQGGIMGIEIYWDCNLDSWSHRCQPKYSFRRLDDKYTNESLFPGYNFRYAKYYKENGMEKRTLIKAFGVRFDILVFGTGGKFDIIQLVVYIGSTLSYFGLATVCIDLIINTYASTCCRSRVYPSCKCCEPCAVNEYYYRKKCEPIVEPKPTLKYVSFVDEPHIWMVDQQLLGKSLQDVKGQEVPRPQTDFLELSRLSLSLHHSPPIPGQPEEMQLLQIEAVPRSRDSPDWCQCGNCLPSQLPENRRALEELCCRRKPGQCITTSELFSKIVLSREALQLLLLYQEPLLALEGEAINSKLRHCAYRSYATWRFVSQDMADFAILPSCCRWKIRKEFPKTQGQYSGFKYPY
In words: Antagonist activity at rat cloned P2X7 receptor expressed in HEK293 cells assessed as inhibition of calcium flux by FLIPR assay. Type of series: functional, cell-based. In short, it runs like this:
as §1

Series [9] is described as follows: Oral bioavailability in rat. The series is classed as ADME, organism-based. The following applies: in vivo.
The test system of series [10] is Rattus norvegicus. In words: Antiallodynic activity in rat L5-L6 spinal nerve ligation model of neuropathic pain assessed as inhibition of mechanical allodynia after chronic administration of vehicle twice daily for 4 days followed by acute dose of 100 umol/kg, po on day 5. The arrangement: scale not given: the % may be the effect or the level left. The series is classed as functional. In short, it runs like this:
(§2)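 Rats with L5-L6 spinal nerve ligation (Chung model) received vehicle (5% DMSO/PEG) or compound at 100 µmol/kg orally twice a day for four days. On day 5, vehicle or compound was given orally 1 h before von Frey testing for mechanical allodynia. Results are % effect ± SEM, N = 6 per group, with P vs the respective vehicle group.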

Series [11] has as its system Rattus norvegicus. Nature of the series: Antiallodynic activity in rat L5-L6 spinal nerve ligation model of neuropathic pain assessed as inhibition of mechanical allodynia at 100 umol/kg, po single administration. Type of series: functional. Set-up: scale not given: the % may be the effect or the level left. In short, it runs like this:
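Chung-model rats (L5-L6 spinal nerve ligation) were given a single oral dose, with 5% DMSO/PEG as vehicle. Mechanical allodynia was read by von Frey testing and expressed as % effect ± SEM, N = 6 per group, compared with vehicle.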

Series [12] concerns Rattus norvegicus. Nature of the series: Antiallodynic activity in rat L5-L6 spinal nerve ligation model of neuropathic pain assessed as inhibition of mechanical allodynia at 100 umol/kg, po administered twice daily for 4 days once on day 5. Type of series: functional. The arrangement: scale not given: the % may be the effect or the level left. In short, it runs like this: as §2

In general, bioavailability refers to the share of a dose that reaches the circulation, judged against a reference dose that is usually intravenous. In general, ED50 refers to the dose that gives a 50% effect, or the effect in half of the subjects. As a reminder, the IC50 is the midpoint of a concentration-inhibition curve.

Active and inactive are the calls of the source. The rule behind the calls is not given here.

As to `COc1ccc(CC(=O)NC(N/C(=N/C#N)Nc2cccc3ncccc23)C(C)(C)C)cc1OC` (stereo not given), the result in [1], in series [2] and in series [5] was inactive. The compound also came in with a bioavailability in [3] of 79%. The Activity in the series on Rattus norvegicus [4] is on record as 65%. The median effective dose (ED50) in the series on Rattus norvegicus [4] stood at 41 µmol/kg. The IC50 on P2X purinoceptor 7 [6] was 39.8 nM.

Consider `CC(Cl)(Cl)C(NC(=O)c1ccc(Cl)cc1)N/C(=N/C#N)Nc1cccnc1Cl` (stereo not given), for which the Selectivity ratio in series [7] was 100.

As for `COc1ccc(CC(=O)NC(N/C(=N/C#N)Nc2ccccc2C)C(C)(C)C)cc1OC` (stereo in doubt; 13), the result in series [1], in series [2] and in series [5] was inactive. Moreover, in the series on Rattus norvegicus [4], the Activity was determined as 59%. The ED50 with Rattus norvegicus [4] amounted to 77 µmol/kg.

On to `COc1ncccc1N/C(=N\C#N)NC(NC(=O)c1ccc(Cl)cc1)C(C)(Cl)Cl` (stereo not given), for which the Selectivity ratio in [7] stood at 100.

As to `COc1ccc(CC(=O)NC(NC(=NC#N)Nc2ccccc2C)C(C)(C)C)cc1OC` (stereo in doubt; 13), the half-inhibitory concentration (IC50) at P2X purinoceptor 7 [8] was 12.6 nM; on P2X purinoceptor 7 [6] it was 126 nM. Further, in [3], the bioavailability worked out at 90%.

As for `COc1ccc(CC(=O)NC(N/C(=N/C#N)Nc2cc(C)ccc2C)C(C)(C)C)cc1OC` (stereo not given), the result in [1], in series [2] and in series [5] was inactive.

Consider `CC(C)(C)C(NC(=O)Cc1ccc(Cl)cc1)N/C(=N/C#N)Nc1cccc2ncccc12` (stereo not given), for which, on P2X purinoceptor 7 [8], the IC50 was 6.31 nM. This compound registered a bioavailability in [3] of 66%. Besides, in the series on Rattus norvegicus [4], the Activity is 68% and the 50% effective dose (ED50) was determined as 55 µmol/kg. Also, the IC50 at P2X purinoceptor 7 [6] is 10 nM.

On to `Cc1ncccc1NC(=NC(NC(=O)Cc1ccc(Cl)cc1)C(C)(C)C)NC#N` (stereo not given), for which the 50% inhibitory concentration (IC50) is 39.8 nM on P2X purinoceptor 7 [8] and 31.6 nM at P2X purinoceptor 7 [6]. In addition, the bioavailability in series [3] was 54%; in series [9], 36%.

On to `Cc1ncccc1N/C(=N\C#N)NC(NC(=O)Cc1ccc(Cl)cc1)C(C)(C)C` (stereo not given), for which the Activity came out at 44% in the series on Rattus norvegicus [10], 82% with Rattus norvegicus [4], 45% in the series with Rattus norvegicus [11] and 61% in the series with Rattus norvegicus [12]. Besides, the result in series [1], in [2] and in series [5] was inactive. Moreover, the ED50 with Rattus norvegicus [4] stood at 38 µmol/kg.

For `COc1cc(CC(=O)NC(N/C(=N/C#N)Nc2ccccc2C)C(C)(C)C)cc(OC)c1` (stereo not given), the IC50 at P2X purinoceptor 7 [8] is 63.1 nM; at P2X purinoceptor 7 [6] it was 251 nM.

Turning to `Cc1ncccc1N/C(=N\C#N)NC(NC(=O)Cc1ccc(F)cc1)C(C)(C)C` (stereo not given), the concentration for half-maximal inhibition (IC50) on P2X purinoceptor 7 [8] is 398 nM. Moreover, the bioavailability in series [3] turned out to be 52%. Moreover, in the series on Rattus norvegicus [4], the Activity turned out to be 0% and the 50% effective dose (ED50) is over 300 µmol/kg. Also, the IC50 on P2X purinoceptor 7 [6] is 100 nM.

In the case of `COc1ccc(C(=O)NC(N=C(NC#N)Nc2ccccc2C)C(C)(C)C)cc1OC` (stereo not given), the IC50 on P2X purinoceptor 7 [8] was 631 nM; on P2X purinoceptor 7 [6] it was 5010 nM.

For the compound `CC(C)(C)C(NC(=O)CCCc1cccnc1)N/C(=N/C#N)Nc1cccc2ncccc12` (stereo not given), the results for the IC50 on P2X purinoceptor 7 [8] and at P2X purinoceptor 7 [6] were 39.8 nM and 100 nM, respectively.

With `COc1ccc(CC(=O)NC(N=C(NC#N)Nc2cc(Cl)ccc2F)C(C)(C)C)cc1OC` (stereo not given), the IC50 at P2X purinoceptor 7 [8] was 20 nM; at P2X purinoceptor 7 [6] it was 79.4 nM.
